Results published in ChEMBL document CHEMBL5058577, “EUbOPEN Chemogenomics Library 2 (Multiplex)” (2022).

Tested on: HEK-293T
Experiment: Multiplex assay against HEK293T
Assay type: toxicity, cell-based
Settings: human
Summary of the method: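 On a CQ1 microscope at 37°C and 5% CO2, live cells were imaged after compound addition. They had been stained at seeding with Hoechst33342, BioTracker Green Microtubule Cytoskeleton Dye, MitoTracker Red and Annexin V Alexa Fluor 680. CellPathfinder machine-learning gating assigned cells to Hoechst high-intensity objects or normal cells, normal cells to healthy, pyknosed or fragmented nuclei, and pyknosed cells to mitotic or apoptotic. Tubulin, mitochondrial-mass and membrane-permeability phenotypes are per cents of healthy-nucleus cells.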

[1] = 12 h, 1 µM, compound concentration 1 uM, replicate 1
[2] = 12 h, 1 µM, compound concentration 1 uM, replicate 2
[3] = 12 h, 10 µM, compound concentration 10 uM, replicate 1
[4] = 12 h, 10 µM, compound concentration 10 uM, replicate 2
[5] = 24 h, 1 µM, compound concentration 1 uM, replicate 1
[6] = 24 h, 1 µM, compound concentration 1 uM, replicate 2
[7] = 24 h, 10 µM, compound concentration 10 uM, replicate 1
[8] = 24 h, 10 µM, compound concentration 10 uM, replicate 2
[9] = 48 h, 1 µM, compound concentration 1 uM, replicate 1
[10] = 48 h, 1 µM, compound concentration 1 uM, replicate 2
[11] = 48 h, 10 µM, compound concentration 10 uM, replicate 1
[12] = 48 h, 10 µM, compound concentration 10 uM, replicate 2

COc1cc(OC2CCN(C(C)=O)CC2)ccc1C(=O)N1CCC(N2C(=O)OCc3ccccc32)CC1
Population Apoptotic (%) [1]: 28% | Population Fragmented Nuclei (%) [1]: 5% | Population Healthy Nuclei (%) [1]: 83% | Population Hoechst High Intensity Objects (%) [1]: 7% | Population Membrane Permeable-Phenotype (%) [1]: 0% | Population Mitochondria Different-Phenotype (%) [1]: 37% | Population Mitotic Cells (%) [1]: 71% | Population Normal (%) [1]: 92% | Population Pyknosed Nuclei (%) [1]: 11% | Population Tubulin-Different-Phenotype (%) [1]: 26% | Total Cell Count [1]: 477 | Population Apoptotic (%) [2]: 48% | Population Healthy Nuclei (%) [2]: 76% | Population Mitochondria Different-Phenotype (%) [2]: 59% | Population Mitotic Cells (%) [2]: 51% | Population Pyknosed Nuclei (%) [2]: 18% | Population Tubulin-Different-Phenotype (%) [2]: 21% | Total Cell Count [2]: 381 | Population Apoptotic (%) [3]: 40% | Population Fragmented Nuclei (%) [3]: 9% | Population Healthy Nuclei (%) [3]: 77% | Population Hoechst High Intensity Objects (%) [3]: 8% | Population Membrane Permeable-Phenotype (%) [3]: 0% | Population Mitochondria Different-Phenotype (%) [3]: 57% | Population Mitotic Cells (%) [3]: 60% | Population Normal (%) [3]: 91% | Population Pyknosed Nuclei (%) [3]: 13% | Population Tubulin-Different-Phenotype (%) [3]: 47% | Total Cell Count [3]: 436 | Population Apoptotic (%) [4]: 67% | Population Fragmented Nuclei (%) [4]: 4% | Population Healthy Nuclei (%) [4]: 80% | Population Hoechst High Intensity Objects (%) [4]: 6% | Population Mitochondria Different-Phenotype (%) [4]: 77% | Population Mitotic Cells (%) [4]: 32% | Population Normal (%) [4]: 93% | Population Pyknosed Nuclei (%) [4]: 14% | Population Tubulin-Different-Phenotype (%) [4]: 40% | Total Cell Count [4]: 316 | Population Apoptotic (%) [5]: 28% | Population Fragmented Nuclei (%) [5]: 9% | Population Healthy Nuclei (%) [5]: 78% | Population Hoechst High Intensity Objects (%) [5]: 4% | Population Membrane Permeable-Phenotype (%) [5]: 2% | Population Mitochondria Different-Phenotype (%) [5]: 25% | Population Mitotic Cells (%) [5]: 71% | Population Normal (%) [5]: 95% | Population Pyknosed Nuclei (%) [5]: 11% | Population Tubulin-Different-Phenotype (%) [5]: 17% | Total Cell Count [5]: 598 | Population Apoptotic (%) [6]: 48% | Population Fragmented Nuclei (%) [6]: 7% | Population Healthy Nuclei (%) [6]: 80% | Population Hoechst High Intensity Objects (%) [6]: 6% | Population Membrane Permeable-Phenotype (%) [6]: 0% | Population Mitochondria Different-Phenotype (%) [6]: 40% | Population Mitotic Cells (%) [6]: 51% | Population Normal (%) [6]: 93% | Population Pyknosed Nuclei (%) [6]: 12% | Population Tubulin-Different-Phenotype (%) [6]: 15% | Total Cell Count [6]: 491 | Population Apoptotic (%) [7]: 31% | Population Fragmented Nuclei (%) [7]: 8% | Population Healthy Nuclei (%) [7]: 78% | Population Hoechst High Intensity Objects (%) [7]: 3% | Population Membrane Permeable-Phenotype (%) [7]: 0% | Population Mitochondria Different-Phenotype (%) [7]: 44% | Population Mitotic Cells (%) [7]: 68% | Population Normal (%) [7]: 96% | Population Pyknosed Nuclei (%) [7]: 13% | Population Tubulin-Different-Phenotype (%) [7]: 36% | Total Cell Count [7]: 523 | Population Apoptotic (%) [8]: 49% | Population Fragmented Nuclei (%) [8]: 7% | Population Hoechst High Intensity Objects (%) [8]: 4% | Population Mitochondria Different-Phenotype (%) [8]: 58% | Population Mitotic Cells (%) [8]: 50% | Population Normal (%) [8]: 95% | Population Pyknosed Nuclei (%) [8]: 14% | Population Tubulin-Different-Phenotype (%) [8]: 29% | Total Cell Count [8]: 393 | Population Apoptotic (%) [9]: 20% | Population Fragmented Nuclei (%) [9]: 13% | Population Healthy Nuclei (%) [9]: 78% | Population Hoechst High Intensity Objects (%) [9]: 3% | Population Membrane Permeable-Phenotype (%) [9]: 1% | Population Mitochondria Different-Phenotype (%) [9]: 19% | Population Mitotic Cells (%) [9]: 79% | Population Normal (%) [9]: 96% | Population Pyknosed Nuclei (%) [9]: 8% | Population Tubulin-Different-Phenotype (%) [9]: 13% | Total Cell Count [9]: 902 | Population Apoptotic (%) [10]: 33% | Population Fragmented Nuclei (%) [10]: 11% | Population Healthy Nuclei (%) [10]: 80% | Population Hoechst High Intensity Objects (%) [10]: 2% | Population Mitochondria Different-Phenotype (%) [10]: 23% | Population Mitotic Cells (%) [10]: 66% | Population Normal (%) [10]: 97% | Population Pyknosed Nuclei (%) [10]: 7% | Population Tubulin-Different-Phenotype (%) [10]: 12% | Total Cell Count [10]: 655 | Population Apoptotic (%) [11]: 36% | Population Fragmented Nuclei (%) [11]: 13% | Population Healthy Nuclei (%) [11]: 78% | Population Hoechst High Intensity Objects (%) [11]: 4% | Population Membrane Permeable-Phenotype (%) [11]: 0% | Population Mitochondria Different-Phenotype (%) [11]: 30% | Population Mitotic Cells (%) [11]: 63% | Population Normal (%) [11]: 95% | Population Pyknosed Nuclei (%) [11]: 8% | Population Tubulin-Different-Phenotype (%) [11]: 21% | Total Cell Count [11]: 813 | Population Fragmented Nuclei (%) [12]: 12% | Population Healthy Nuclei (%) [12]: 80% | Population Hoechst High Intensity Objects (%) [12]: 3% | Population Mitochondria Different-Phenotype (%) [12]: 39% | Population Normal (%) [12]: 96% | Population Pyknosed Nuclei (%) [12]: 7% | Population Tubulin-Different-Phenotype (%) [12]: 16% | Total Cell Count [12]: 625
